In ChEMBL document CHEMBL4411297, “Discovery, synthesis and anti-atherosclerotic activities of a novel selective sphingomyelin synthase 2 inhibitor” (Eur J Med Chem, 2019):

Legend:
[1] = Apparent volume of distribution during terminal phase in C57BL/6J mouse at 50 mg/kg/day, ig by HPLC-MS/MS analysis; format: ADME, organism-based; details: in vivo, po, read-out: Vz/F
Summary of the method: (§1)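 Male C57BL/6J mice, six to eight weeks old, about 20 g, fasted 12 h with free water. Given a single intragastric dose of 25, 50 or 100 mg/kg in 10% DMSO/30% PEG-100/0.9% NaCl. Blood taken retro-orbitally at 5 min to 8 h. Plasma protein-precipitated with methanol plus internal standard, then HPLC-MS/MS on a C18 column. Noncompartmental analysis, n = 6.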

[2] = Apparent oral clearance in C57BL/6J mouse at 25 mg/kg/day, ig by HPLC-MS/MS analysis; format: ADME, organism-based; details: in vivo; summary of the method: as §1
Homo sapiens = organism: Homo sapiens; assay: Selectivity ratio of IC50 for purified SMS1 (unknown origin) to IC50 for purified SMS2 (unknown origin)
Mus musculus [3] = assay: Effect on plasma AST level in apoE knockout mouse fed with western-type diet at 12.5 to 40 mg/kg/day, ig for 7 weeks; format: ADME, organism-based; details: in vivo, po, 1176 h
Summary of the method: (§2)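 ApoE KO mice on Western-type diet, dosed by gavage at 12.5 or 40 mg/kg/day for 7 weeks, n = 10. Blood collected at 20 weeks of age. Plasma SM measured by a previously reported method. ALT and AST read on an automated biochemical analyzer.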

Mus musculus [4] = assay: Effect on body weight in apoE knockout mouse fed with western-type diet at 12.5 to 40 mg/kg/day, ig for 7 weeks; format: ADME, organism-based; details: in vivo, po, 1176 h
Summary of the method: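 ApoE KO mice on Western-type diet, dosed by gavage daily at 12.5 or 40 mg/kg for 7 weeks. Body weight recorded weekly throughout dosing and compared with vehicle, 10 mice per group.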

[5] = AUC (0 to 8 hrs) in C57BL/6J mouse at 50 mg/kg/day, ig by HPLC-MS/MS analysis; format: ADME, organism-based; parameters: time < 8 hr, dose 50 mg/kg/day, route intragastric; details: in vivo, po; summary of the method: as §1
Mus musculus [6] = assay: Anti-atherosclerotic activity in apoE knockout mouse fed with western-type diet assessed as reduction in lesions in whole aorta at 40 mg/kg/day, ig for 7 weeks by oil-red O staining-based assay relative to control; format: functional; parameters: scale not given: the % may be the effect or the level left
Summary of the method: (§3)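 ApoE KO mice fed Western-type diet, then given 12.5 or 40 mg/kg/day by gavage in 30% PEG-400/10% DMSO/0.9% NaCl for 7 weeks. Aortic root: H&E-stained 4 µm sections, mean lesion area from 6 sections per animal. Whole aorta: en face Oil Red O staining, percentage of area stained. Compared with vehicle, n = 10.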

Mus musculus [7] = assay: Anti-atherosclerotic activity in apoE knockout mouse fed with western-type diet assessed as reduction in liver SMS activity at 40 mg/kg/day, ig for 7 weeks relative to control; format: functional; parameters: scale not given: the % may be the effect or the level left
Summary of the method: (§4)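 ApoE KO mice on Western-type diet, dosed by gavage at 12.5 or 40 mg/kg/day for 7 weeks, n = 10. Liver homogenized at 200 mg/ml in 50 mM Tris-HCl pH 7.4, 1 mM EDTA, 250 mM sucrose. C6-NBD-ceramide and DMPC added, incubated at 37 °C, quenched with ethanol. Product read by TLC or HPLC, relative to vehicle.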

[8] = Dose normalized AUC (0 to 8 hrs) in C57BL/6J mouse at 25 mg/kg/day, ig by HPLC-MS/MS analysis; format: ADME, organism-based; details: in vivo, po; summary of the method: as §1
Mus musculus [9] = assay: Anti-atherosclerotic activity in apoE knockout mouse fed with western-type diet assessed as reduction in lesions in proximal aorta at 12.5 mg/kg/day, ig for 7 weeks by hematoxylin and eosin staining-based assay relative to control; format: functional; parameters: scale not given: the % may be the effect or the level left; summary of the method: as §3
Mus musculus [10] = assay: Anti-atherosclerotic activity in apoE knockout mouse fed with western-type diet assessed as reduction in lesions in whole aorta at 12.5 to 40 mg/kg/day, ig for 7 weeks by oil-red O staining-based assay relative to control; format: functional, organism-based; summary of the method: as §3
[11] = Apparent oral clearance in C57BL/6J mouse at 100 mg/kg/day, ig by HPLC-MS/MS analysis; format: ADME, organism-based; details: in vivo; summary of the method: as §1
[12] = MRT (0 to 8 hrs) in C57BL/6J mouse at 25 mg/kg/day, ig by HPLC-MS/MS analysis; format: ADME, organism-based; details: in vivo, po
Summary of the method: (§5)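 Male C57BL/6J mice (6–8 weeks, ~20 g), fasted 12 h, given a single intragastric dose of 25, 50 or 100 mg/kg in 10% DMSO/30% PEG/0.9% NaCl. Retro-orbital blood at 5 min to 8 h; plasma protein-precipitated with methanol plus internal standard, assayed by LC-MS/MS; noncompartmental analysis. Mean ± SD, n = 6.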

[13] = MRT (0 to infinity) in C57BL/6J mouse at 50 mg/kg/day, ig by HPLC-MS/MS analysis; format: ADME, organism-based; details: in vivo, po; summary of the method: as §5
Mus musculus [14] = assay: Anti-atherosclerotic activity in apoE knockout mouse fed with western-type diet assessed as reduction in macrophage content at 40 mg/kg/day, ig for 7 weeks by immunostaining assay relative to control; format: functional; parameters: scale not given: the % may be the effect or the level left
Summary of the method: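 ApoE KO mice on Western-type diet, dosed by gavage at 12.5 or 40 mg/kg/day for 7 weeks. Aortic root sections 4 µm thick immunostained with MOMA-2: primary antibody 1 h at room temperature, biotinylated secondary, HRP-streptavidin, DAB, hematoxylin counterstain. Stained area quantified and expressed relative to vehicle.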

[15] = Half life in C57BL/6J mouse at 50 mg/kg/day, ig by HPLC-MS/MS analysis; format: ADME, organism-based; details: in vivo, po; summary of the method: as §1
Mus musculus [16] = assay: Anti-atherosclerotic activity in apoE knockout mouse fed with western-type diet assessed as reduction in liver SMS activity at 12.5 mg/kg/day, ig for 7 weeks relative to control; format: functional; parameters: scale not given: the % may be the effect or the level left; summary of the method: as §4
[17] = AUC (0 to 8 hrs) in C57BL/6J mouse at 100 mg/kg/day, ig by HPLC-MS/MS analysis; format: ADME, organism-based; parameters: dose 100 mg/kg/day, time < 8 hr, route intragastric; details: in vivo, po; summary of the method: as §1
Mus musculus [18] = assay: Anti-atherosclerotic activity in ig dosed apoE knockout mouse fed with western-type diet assessed as reduction in plasma sphingomyelin level; format: functional, organism-based; summary of the method: as §2

## CCc1ccccc1COc1ccccc1C(=O)Nc1cccnc1
[1]
  Vd/F: 26.5 L
[2]
  CL/F: 188 mL/min
Homo sapiens
  Ratio IC50: > 1400
Mus musculus [3]
  Activity: Non-Toxic
Mus musculus [4]
  Activity: Non-Toxic
[5]
  AUC at 8 h: 6260 ng·h/mL
Mus musculus [6]
  Activity: 41%
Mus musculus [7]
  Activity: 39%
[8]
  AUC/dose: 0.08 µg·h/mL
Mus musculus [9]
  Activity: 38%
Mus musculus [10]
  Activity: Dose-dependent effect
[11]
  CL/F: 143 mL/min
[12]
  MRT: 1.9 h
[13]
  MRT inf: 2.28 h
Mus musculus [14]
  Activity: 55%
[15]
  half-life: 1.83 h
Mus musculus [16]
  Activity: 35%
[17]
  AUC at 8 h: 13200 ng·h/mL
Mus musculus [18]
  Activity: Dose-dependent effect
